ChEMBL document CHEMBL4477167, “Limonoids and Triterpenoids as 11β-HSD1 Inhibitors from Walsura robusta” (J Nat Prod, 2016)

Experiments:
[1] = target: 11-beta-hydroxysteroid dehydrogenase 1 (Mus musculus) (UniProt P50172); assay: Inhibition of mouse microsomal 11beta-HSD1 overexpressed in HEK293 cells using [3H]-cortisone as substrate assessed as formation of [3H]-cortisol at 10 uM using [3H]cortisone by scintillation proximity assay in presence of NADPH
Summary of the method: (§1)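 Human or mouse 11β-HSD1 inhibition measured in vitro by scintillation proximity assay (SPA). Every isolate was first screened at a single concentration of 10 μM. […] Glycyrrhetinic acid served as the positive control. Other assay conditions follow an earlier report.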

[2] = target: T1, 11-beta-hydroxysteroid dehydrogenase 1 (Homo sapiens, UniProt P28845); assay: Inhibition of human microsomal 11beta-HSD1 overexpressed in HEK293 cells using [3H]-cortisone as substrate assessed as formation of [3H]-cortisol using [3H]cortisone by scintillation proximity assay in presence of NADPH
Target sequence in this assay (P28845 whole entry): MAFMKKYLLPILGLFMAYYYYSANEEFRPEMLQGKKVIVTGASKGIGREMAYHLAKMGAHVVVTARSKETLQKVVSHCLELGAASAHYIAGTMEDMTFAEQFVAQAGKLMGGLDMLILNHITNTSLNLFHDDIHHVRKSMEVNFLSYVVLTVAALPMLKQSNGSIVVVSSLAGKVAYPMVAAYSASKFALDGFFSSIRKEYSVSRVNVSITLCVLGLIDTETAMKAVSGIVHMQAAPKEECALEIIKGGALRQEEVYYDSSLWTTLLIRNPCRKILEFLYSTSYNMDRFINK

[3] = target: T1, 11-beta-hydroxysteroid dehydrogenase 1; assay: Inhibition of human microsomal 11beta-HSD1 overexpressed in HEK293 cells using [3H]-cortisone as substrate assessed as formation of [3H]-cortisol at 10 uM using [3H]cortisone by scintillation proximity assay in presence of NADPH; summary of the method: as §1
Target sequence in this assay (P28845 whole entry, looked up): as the sequence (P28845 whole entry) above

[4] = target: 11-beta-hydroxysteroid dehydrogenase 1 (Mus musculus, UniProt P50172); assay: Inhibition of mouse microsomal 11beta-HSD1 overexpressed in HEK293 cells using [3H]-cortisone as substrate assessed as formation of [3H]-cortisol using [3H]cortisone by scintillation proximity assay in presence of NADPH
11-beta-hydroxysteroid dehydrogenase 1 (Mus musculus, UniProt P50172), sequence (P50172 whole entry): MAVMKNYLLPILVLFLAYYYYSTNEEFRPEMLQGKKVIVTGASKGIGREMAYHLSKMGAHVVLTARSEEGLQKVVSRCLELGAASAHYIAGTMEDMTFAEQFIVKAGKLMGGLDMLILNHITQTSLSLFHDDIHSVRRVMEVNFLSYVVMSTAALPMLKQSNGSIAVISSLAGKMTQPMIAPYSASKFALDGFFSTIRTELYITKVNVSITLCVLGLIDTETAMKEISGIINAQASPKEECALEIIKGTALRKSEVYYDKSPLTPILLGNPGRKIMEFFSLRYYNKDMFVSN

11-beta-hydroxysteroid dehydrogenase 1 (Mus musculus), sequence (P50172 whole entry, looked up): as the sequence (P50172 whole entry) above

SMILES	inhibition [1] [%]	IC50 [2] [nM]	inhibition [3] [%]	IC50 ([4]; read-out: IC50) [nM]	IC50 ([4]; hek293)
C[C@@H]([C@@H]1O[C@@H]1C(O)C(C)(C)O)[C@@H]1CC[C@]2(C)C3=CC[C@H]4C(C)(C)[C@H](O)CC[C@]4(C)[C@H]3CC[C@@]12C (stereo partly specified)	> 50	1900	> 50	1200	–
CC(=O)O[C@H]1C[C@@]2(C)[C@H](c3ccoc3)C[C@H]3O[C@]32[C@]2(C)C(=O)C(O)=C3C(C)(C)C(=O)C=C[C@]3(C)[C@@H]12	–	9900	> 50	–	Not Active
C[C@@H](C[C@@H](O)[C@H](O)C(C)(C)O)[C@@H]1CC[C@]2(C)C3=CC[C@H]4C(C)(C)C(=O)CC[C@]4(C)[C@H]3CC[C@@]12C	> 50	–	< 50	880	–
C[C@@H](C[C@@H](O)[C@@H]1OC1(C)C)[C@H]1CC[C@@]2(C)C3=CC[C@H]4C(C)(C)C(=O)CC[C@]4(C)[C@H]3CC[C@]12C	> 50	–	< 50	690	–
C[C@@H](C[C@@H](O)[C@@H]1OC1(C)C)[C@H]1CC[C@@]2(C)C3=CC[C@H]4C(C)(C)[C@@H](O)CC[C@]4(C)[C@H]3CC[C@]12C	> 50	–	< 50	3800	–
